Compound activity as filed in PubChem.
T cruzi inh: T. cruzi replication inhibition; T. cruzi beta-gal in NIH3T3, luminescence, 90 h; inhibition, % (concentration not given with the values); 300,000 compounds, 1.4% hits; AID 1885;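 active = mean inhibition across valid replicates above about 55%, limit read from the data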;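 note: signal also drops with host cell toxicity which is not excluded here; higher percent means less beta-gal luminescence so fewer parasites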
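compound dosing = single 50 nL compound addition per well in DMSO | material = NIH/3T3 host cells with β-galactosidase reporter T. cruzi | input = 5,000 host fibroblasts per well | timing = ≥90 h infection period, 3 h prior cell attachment | read-out basis = percent inhibition of parasite-derived β-gal signal | detection = GalScreen β-gal luminescence, detergent lysis, 60 min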
HIF activator: HIF pathway transcriptional activation; U2OS HRE-luciferase reporter, luminescence; normalized: DMSO 0%, desferrioxamine 100%; activation, % at 7.5 µM (by protocol); 300,000 compounds, 0.32% hits; AID 1910;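 active = mean activation of at least 10% of the iron chelator positive control signal, with at least half of replicates also reaching 10%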
ARNT TACC3 PPI: disrupts binding between human ARNT and TACC3; Q9Y6A5; AlphaScreen His-ARNT PAS-B/GST-TACC3 binding, luminescence; TACC3 fragment carries E629A point mutation; inhibition, % at 9.99 µM; 390,000 compounds, 0.66% hits;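 active = mean inhibition of replicates at least 50% and at least half of replicates each reaching 50%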
AI-2 QS modul: modulators of Vibrio harveyi AI-2 quorum sensing system; 300,000 compounds, 0.4% hits; Vibrio harveyi JMH597 AI-2 luminescence/OD600 ratio, 9 h; active compounds read low; strain lacks LuxN and CqsS sensors; 0 = neutral-control median; activity change, % at 7.5 µM; in the data active = activity change below about -75%, passing the limit was not always enough;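 note: luminescence divided by OD600 gain over 9 h not by final OD600 alone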
Hits are given with their value; i = inactive; ? = inconclusive; nt = no result given; + = active, no number. Shown are actives, neighbours in structure and some others; about 2% of the full set was active somewhere.

SMILES	T cruzi inh	HIF activator	ARNT TACC3 PPI	AI-2 QS modul
CNC[C@@H]1Oc2ccc(NC(=O)Cn3cnnn3)cc2C(=O)N([C@H](C)CO)C[C@@H]1C	nt	nt	i	nt
CC(=O)N1N=C(c2ccccc2)OC1c1ccc([N+](=O)[O-])s1 (stereo not given)	84.1	i	i	i
O=C1[C@@H]2Cc3c([nH]c4ccccc34)C(c3cccc(Br)c3)N2C(=O)CN1C1CCN(Cc2ccccc2)CC1 (stereo not given in full)	65	i	i	i
C=CCNC(=O)NC(=O)c1csc([N+](=O)[O-])c1	i	i	i	i
Cc1oc2c(c1C(=O)O)C(=O)c1ccccc1C2=O	i	i	i	-83
Cc1noc(C)c1S(=O)(=O)Nc1ccc2c(c1)CC(=O)N([C@H](C)CO)C[C@@H](C)[C@@H](CN(C)C(=O)Nc1ccc3c(c1)OCO3)O2	nt	nt	i	nt
Oc1c(CN2CCc3ccccc3C2)cc(Cl)c2cccnc12	i	50	58	-89
Nc1nc(Nc2cccc3ccccc23)nc(C2CCCC2=O)n1 (stereo not given)	i	i	nt	i
CC(C)CCc1noc(CN(C)CC2CCN(Cc3ccccc3)CC2)n1	55	i	i	i
COc1cccc(S(=O)(=O)N(C)C[C@@H]2Oc3ncc(C#Cc4ccc(C(F)(F)F)cc4)cc3C(=O)N([C@H](C)CO)C[C@@H]2C)c1	nt	nt	i	nt
CCNC(=O)C[C@H]1CC[C@@H]2[C@H](COc3ccc(NC(=O)c4ccc(F)cc4)cc3C(=O)N2C)O1	nt	nt	i	nt
Cc1cc(C(=O)Nc2ccc3c(c2)C(=O)N(C)[C@@H]2CC[C@@H](CC(=O)N[C@@H](C)c4ccccc4)O[C@@H]2CO3)no1	nt	nt	i	nt
COc1ccc(CN2CCN(C(=O)C3CCC(CNS(=O)(=O)c4ccc(C)cc4)CC3)CC2)c(OC)c1OC (stereo not given)	57	i	i	i
C[C@H]1CN([C@@H](C)CO)C(=O)c2cc(NC(=O)c3ccncc3)ccc2O[C@H]1CN(C)C(=O)Nc1cccc2ccccc12	nt	nt	i	nt
Cc1noc(C)c1NC(=O)Nc1ccc2c(c1)CC(=O)N([C@@H](C)CO)C[C@@H](C)[C@H](CN(C)CC1CCCCC1)O2	nt	nt	i	nt
COc1ccc(-n2c(O)c(/C=N/NS(=O)(=O)c3cccc([N+](=O)[O-])c3)c3ccccc3c2=O)cc1OC	62	i	i	i
Cc1cc(C)c2sc(NC(=O)c3ccc([N+](=O)[O-])o3)nc2c1	59	i	i	-86
COc1ccccc1NC(=O)CN(C)S(=O)(=O)c1cccc2cccnc12	i	28.6	i	i
CN(C)CCCN(C(=O)c1cc2ccccc2oc1=O)c1nc2c(F)cccc2s1	56	i	i	i
O=C(CCN1CCN(c2ccccc2)CC1)NNC(=O)Cc1ccc(Br)cc1	nt	nt	i	nt
Cc1cccc(/C=N\NC(=O)c2ccc(Cl)cc2)c1O	64	42	i	i
COc1cccc(/C=N/NC(=O)c2c(C)nc3ccc(Cl)cn23)c1O	i	86	i	i
O=C(C[C@H]1CC[C@H](NC(=O)NC2CCCC2)[C@@H](CO)O1)NCc1ccc(F)cc1	nt	nt	i	nt
Nc1ccccc1Nc1cc(-c2cccc(Cl)c2)nn1-c1ccccc1	57	i	i	i
CN1CCC(=C(c2ccc(Cl)cc2)c2ccccn2)CC1	69	i	i	i
SMILES	T cruzi inh	HIF activator	ARNT TACC3 PPI	AI-2 QS modul
O=C(O)c1cccnc1SCC(=O)N1CCCCCC1	nt	nt	i	i
COc1ccc(S(=O)(=O)N(C)C[C@@H]2OCCCC[C@H](C)Oc3ccc(NS(C)(=O)=O)cc3C(=O)N([C@H](C)CO)C[C@H]2C)cc1	nt	nt	i	nt
c1ccc(COc2ccc(OCCCn3cncn3)cc2)cc1	i	i	i	i
Cc1cc(Nc2ccccc2)cc(=O)n1C	i	41	i	i
Cc1noc(C)c1NC(=O)Nc1ccc2c(c1)C(=O)N([C@@H](C)CO)C[C@H](C)[C@H](CN(C)C(=O)NC(C)C)OCCCC[C@H](C)O2	nt	nt	i	nt
COc1ccc(S(=O)(=O)N(C)C[C@H]2Oc3c(NC(=O)c4ccc(-c5nccs5)cc4)cccc3C(=O)N([C@@H](C)CO)C[C@@H]2C)cc1	nt	nt	i	nt
CC(=O)c1ccc(N2C(=NC(=O)COc3ccccc3)SC3CS(=O)(=O)CC32)cc1 (stereo not given)	i	473	nt	i
C[C@H]1CN([C@@H](C)CO)C(=O)Cc2cc(NC(=O)Nc3ccc(F)cc3)ccc2O[C@@H]1CN(C)C(=O)Nc1ccc(F)cc1	nt	nt	i	nt
C[C@@H]1CN([C@H](C)CO)C(=O)c2cc(C#Cc3cccnc3)cnc2O[C@@H]1CN(C)Cc1cccnc1	nt	nt	i	nt
CCOc1ccccc1NC(=O)C(=O)N/N=C/c1cc(Br)ccc1O	63	i	i	i
C[C@@H]1CCCCO[C@H](CN(C)C(=O)Nc2ccccc2)[C@H](C)CN([C@@H](C)CO)C(=O)c2cc(NC(=O)c3ccccc3)ccc2O1	nt	nt	i	nt
C=CCn1c(Cc2nc3ccccc3[nH]2)n[nH]c1=S	i	i	49	i
CCCNC(=O)[C@H]1[C@H](CO)[C@H]2Cn3c(ccc(-c4ccccc4)c3=O)[C@H]2N1C(=O)c1ccccc1F	nt	nt	i	nt
O=C(C[C@@H]1C[C@H]2c3cc(NC(=O)NC4CCCC4)ccc3O[C@H]2[C@H](CO)O1)NCc1ccc(-c2ccccc2)cc1	nt	nt	i	nt
Clc1cc2cccnc2c2ncccc12	nt	nt	106	nt
Cc1ncc(CO)c(/C=N/Nc2ccc(C(F)(F)F)cn2)c1O	i	9.6	71.7	i
Cc1ccc(NC(=O)NCC2CCN(Cc3cccc(Cl)c3)CC2)cc1Cl	62	i	i	i
O=[N+]([O-])c1cccc(C2NCC(c3ccccc3Cl)c3c2[nH]c2ccccc32)c1 (stereo not given)	i	i	i	nt
O=C(CCc1ccc(Oc2cc([N+](=O)[O-])cc([N+](=O)[O-])c2)cc1)NC1CCCC1	63	i	i	i
C=CCn1c(SCc2ccc(F)cc2)nnc1-c1sc2nc(C)cc(C)c2c1N	63	i	i	i
C=CCn1c(CNc2ccc(C)cc2)nnc1SCC(=O)N/N=C/c1ccc(O)cc1O	i	i	i	i
COc1cccc(/C=N/NC(=O)c2ccc([N+](=O)[O-])cc2Cl)c1O	i	11	59	i
Cc1ccc(C(=O)N/C(=C\c2cccs2)C(=O)NCCCn2ccnc2)cc1C	i	i	71	i
N#Cc1cccc(-c2ccc3c(c2)[C@@H]2[C@@H](CCN2C(=O)C2CCCCC2)[C@H](CO)N3)c1	nt	nt	i	nt
CC(=O)N1CCC(=NNc2ncc(C(F)(F)F)cc2Cl)CC1	i	i	48	i
SMILES	T cruzi inh	HIF activator	ARNT TACC3 PPI	AI-2 QS modul
COc1cc2sc3cc(NCCCN4CCOCC4)ccc3c(=O)c2cc1OC	nt	nt	28	nt
CC(=O)N(C)C[C@@H]1Oc2cc(-c3cncnc3)ccc2S(=O)(=O)N([C@H](C)CO)C[C@H]1C	nt	nt	i	nt
CC(=O)OCCN1C(=O)c2cccc3cc([N+](=O)[O-])cc(c23)C1=O	73	i	nt	i
CC(C)CC#Cc1ccc2c(c1)O[C@H](CN(C)Cc1ccccc1F)[C@H](C)CN([C@@H](C)CO)S2(=O)=O	nt	nt	i	nt
Cc1ccc(C#CC[N+](C)(C)CC#Cc2ccccc2)cc1	57.2	i	i	i
Cc1ccc(N2C(=O)[C@@H]3[C@H](C2=O)C2c4ccccc4C=CN2[C@@H]3C(=O)c2ccco2)c(C)c1 (stereo not given in full)	i	i	45	i
CC(C)C#Cc1ccc2c(c1)O[C@@H](CN(C)CC1CCOCC1)[C@@H](C)CN([C@@H](C)CO)S2(=O)=O	nt	nt	i	nt
COc1cccc(-c2ccc3c(c2)[C@@H]2[C@@H](CCN2C(=O)C2CCOCC2)[C@@H](CO)N3)c1	nt	nt	i	nt
CC(=O)n1cc(N(C(=O)CCl)c2ccc(Cl)cc2)c2ccccc21	65.6	i	nt	nt
O=[N+]([O-])c1ccc(/C=N/N/C(=N/c2ccccn2)c2ccccn2)cc1	i	i	i	i
Cc1ncc(CO)c(/C=N/NC(=S)Nc2ccc(F)cc2)c1O	i	i	53.8	i
O=C(NC12CC3CC(CC(C3)C1)C2)c1ccc(-c2ccccc2Cl)o1	?	i	+	i
